In the EternaBench riboswitch data:

Tested on: MS2 coat protein
Assay: apparent Kd, MS2 coat protein; higher = weaker binding; RNA-MaP array; FMN 200 µM where present
Summary of the method: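 Green signal from SNAP-549-labelled MS2 coat protein was normalised to red-channel RNA signal and to the median Fmax of control clusters. The protein was titrated from 0.7 or 1.5 nM, doubling to 3 µM, without and then with constant ligand, over designs transcribed by stalled E. coli RNA polymerase on Illumina sequencing-chip clusters, in 100 mM Tris-HCl pH 7.5, 80 mM KCl, 4 mM MgCl2, BSA, DTT, yeast tRNA and Tween-20. The apparent Kd is the median of filtered per-cluster binding-curve fits.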

[1] = designed as: OFF switch for flavin mononucleotide, no ligand
[2] = ligand present: flavin mononucleotide, designed as: OFF switch for flavin mononucleotide
[3] = designed as: ON switch for flavin mononucleotide, no ligand
[4] = ligand present: flavin mononucleotide, designed as: ON switch for flavin mononucleotide

Sequence	apparent Kd [1] [nM]	apparent Kd [2] [nM]	apparent Kd [3] [nM]	apparent Kd [4] [nM]
AAGAAACACGUGGAGUUAUUCGGGUAGGAUAUCUACGACCUGAUCGACAUGAGGAUCACCCAUGUAGAGAAGGGCCCAUCUCCU	6.65	8.87	–	–
UUAUUAGCAGGAUAUAUCCAGGAUUACAUGAGGAUCACCCAUGUGACCGCUUGAAAUUCUAUAGAAGGGCUUUAUU	33.2	36.4	–	–
CAGGUAGACUGAGGAUAUACAAUAAAGACCUAGUCUAUCUAGGUCUUCACAUGAGGAUCACCCAUGUAGAAGGCAGUCUGCCUG	19.1	38.5	–	–
GCGAGCGUACUUGCAACAUGAGGAUCACCCAUGUUAACUGGACAGGAUAUGGUACCGUUUCGGUACCAGAAGGGUUCACUCAUG	–	–	137	250
GCUGGACGAGGAUAUAUAUGACGUGCUUCGGCACGAAGGUCACAUGAGGAUCACCCAUGUAGAAGGUGUCCAGC	30.7	106	–	–
AGUCUGCUAGGAUAUACAUGAGGAUCACCCAUGUCUAUCAAAAGACUAUUAACCUGGUGUAGAAGGAGCUUGUA	11.1	12.5	–	–
ACCUGCCGUGGCACGGUAGUACCGGAGGAUAUCCGCGUCGGUCAUGACAUGAGGAUCACCCAUGUGGAGAAGGCUGGUUUGUCC	11.9	24.8	–	–
UAUAUAUAGUAAGGAUAUGUAAUUAUUUUAUCAACAGAAGGUACUGACAUGAGGAUCACCCAUGUUUUAGUGUGGGCAUGUAGA	87.9	111	–	–
ACAUGAGGAUCACCCAUGUGAUGAUCUUCCAUGUCAUAUUUCAGAAGGCUCGCAUGUUUAAUGAGAGAGGAUAUGGAAUAUGCG	701	386	–	–
GCGUGGAAUACAGGAUAUGUUGUACAAUAAUCUUUGAGGCAUUGAGAUUAUACAGAAGGGUAAACAUGAGGAUCACCCAUGUAA	31	25.1	–	–
UUCUUACGAGGAUAUCGAUGGUGGAACAUGAGGAUCACCCAUGUAUGAGAUAUUGUAUUUCGAGAAGGCGUUCAGU	55.2	36.2	–	–
AGUAUGCAGCAGGAUAUCGAUCCGCAGUAUGAUCGAGAAGGGCUGACAUGAGGAUCACCCAUGUGCGUCCUAGG	40.1	167	–	–
UUUGCAACAUGAGGAUCACCCAUGUAGGAUAUCGCUAUUGUAAUCAUGAAACAUGAUUACAAUAGCGAGAAGGACAUAUGCGGG	44.4	35	–	–
AACAGUGCAAUAAUAAUAAGAUCUACAUGAGGAUCACCCAUGUAGGAUAUCGUCAGGAAUACUGACGAGAAGGACAUAGCACUG	13.9	15.6	–	–
ACAUGGUAGUAGAAGGGUAUUACUUUAGAUACAACCAUUUGUAUUGUUUAUACAGGAUAUGCUUACAUGAGGAUCACCCAUGUU	11.3	11.1	–	–
GCUGGUCGAGGAUAUGCAAUCGUGCUUCGGCACGUAAGGUCACAUGAGGAUCACCCAUGUAGAAGGUGACCAGC	17.1	23.3	–	–
UAAUCGUUGCAGAAGGUUAUUAUUAUAACGUGACACUUAACAUGAGGAUCACCCAUGUUUUUUAUGAAGGAUAUGCAACGGUAG	7.07	7.29	–	–
UAAACGUUCUAGAAGGUGCUUUUGUUAAACAAGCAAGGAUAUAGACAUGAGGAUCACCCAUGUCUUUGAGACAUCGACAUACUU	8.41	9.14	–	–
AACAGUACAGGAUAUACAUGAGGAUCACCCAUGUGACAAUUAAGUGGCGUACCACAAAGUAGAAGGGUACUGGA	28.2	150	–	–
UUCAGACAUGAGGAUCACCCAUGUGAGGAUAUGAUGCGAUCGUCGAAAGACGAUAGCAUCAGAAGGCACAUAUG	167	315	–	–
AACAGUAGAGGAUAUACAUGAGGAUCACCCAUGUGAUAAUUACGUGGCGUACCACGAAGUAGAAGGCUACUGGA	65.6	316	–	–

Sequence	apparent Kd [1] [nM]	apparent Kd [2] [nM]	apparent Kd [3] [nM]	apparent Kd [4] [nM]
UCCUUCUGUUGAGGAUAUGUAAGACAGCGGCUGCUAUUGCGGCACGCUGAUACAGAAGGCAACAUGAGGAUCACCCAUGUUCAA	26.4	205	–	–
GGUCCAACAUGAGGAUAUGGCACCUUAUUGGUGCCAGAAGGCAUGUCUAUAGACAUGAGGAUCACCCAUGUAAUAAAUUGGACC	–	–	689	47.8
GUGUACAGAGGAUAUACAGGAGCUAGGAAACUAGCAACCUCACAUGAGGAUCACCCAUGUAGAAGGCUGUACAC	251	66.7	–	–
UUAUGUGUCGUAGGAUAUCAUUAGAUUUGUAAUUUAAUUGUAAUUUACAUAUGAGAAGGACGUUUACAUGAGGAUCACCCAUGU	15.9	14.6	–	–
CUAUUGGUAACAGGAUAUAUGAGUCCUACAUGAGGAUCACCCAUGUAGGUGGUCAAACGUGAUUAGUAGAAGGGUUACCAAUAG	–	–	12.2	6.18
GAGAGGUCAGGAUAUGCAUGGCGGGACUUGCGUCGUGGCGUGCAGAAGGGACAUGAGGAUCACCCAUGUGGAGG	169	203	–	–
UAGGUUUGUAGUUACAUCCCUACACAGGAUAUGGGUAGUUACAUGAGGAUCACCCAUGUUCGAACUCAGAAGGGUGGAUCGUUA	–	–	170	13.8
CAUACACAUGAGGAUCACCCAUGUGAGGAUAUGCGUACGUAAUCCGUAGGAGACGUGCGCAGAAGGCGCGAGGU	56.6	44	–	–
GGUGUGGCAGGAUAUACAUCGAAGGGUGCAAAGGGCUCGGCACAUGAGGAUCACCCAUGUAGAAGGGCCUACCA	14.9	20.7	–	–
AUUAAACAUGAGGAUCACCCAUGUCAACAAAGUCGAGGAUAUGGGCAAAUAAAAUAAGAACCAGAAGGCGACUAAU	–	–	22.8	16
AGUAUGCGGCAGGAUAUCCAUCCGCGGUGUGGUGGAGAAGGGCUGACAUGAGGAUCACCCAUGUGCGUCCUGUA	23.6	37.9	–	–
AGAUACAACCAGAAGGACAUGAGGAUCACCCAUGUAGGAUAUGGGUUACACGUUCCUGGGAAUUGUAACGACGCUACGAAGAGU	–	–	126	12.8
UCAGUCAUGUAAGGAUAUGCAGCCGUUUCGGCUGCAGAAGGUACUAUAAUUACAUGAGGAUCACCCAUGUUAUAAAAUUUAUAU	–	–	52.5	19.9
AGACGGAGCAGAGGAUAUACAUGAGGAUCACCCAUGUAAGAUCUCCAGGAAACUGGAGAUCAAAUGUAGAAGGCUGCUCCGUCA	17.8	55.8	–	–
AUCCAGCGAGGAUAUACAUAGAUUUUUUCGUUUUGUCUCGAACAUGAGGAUCACCCAUGUAGAAGGUGCUUCAC	82.5	81	–	–
UCUUUACUGGUCAGGAUAUACAUUCGCUACUCUUUGUAGAAGGGACAUGAGGAUCACCCAUGUACUUUACAUUC	17.9	18	–	–
AGCCUACAUGAGGAUCACCCAUGUCAGGAUAUCUCGCGGCGUGUCAAGUUCACACUGCAGAGAAGGGACUCGGG	58.1	66.9	–	–
AACAGUAUAGGAUAUACAUGAGGAUCACCCAUGUGAGAAUUAAGUGGCGUACCACUAAGUAGAAGGAUACUGGA	50.8	222	–	–
GGUAGAGAGCAGGAUAUCUUGGGUAAGUAUCGUAGAGAAGGGCUCACAUGAGGAUCACCCAUGUGGUCCAAGAU	15.5	34.2	–	–
UCUGGUCGAGGAUAUGCGUAAUGUGUUACGGCACGAGGUCUACAUGAGGAUCACCCAUGUAGAAGGCGAUCAGA	13.9	12.7	–	–
ACAAAUGGAGGAUAUACAUGAGGAUCACCCAUGUAUAUCCUACAUGUGUGAUAAUAAUGUAGAAGGCCAUUUGA	13.7	12	–	–
